Key:
Plasmodium falciparum [1] = test: Antiplasmodial activity against chloroquine-resistant Plasmodium falciparum W2 infected in human A+ erythrocytes by HRP2 detection based ELISA; type: functional, cell-based
Method in brief: (§1)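 W2 blood-stage culture in A+ human erythrocytes in RPMI 1640 with 10% A+ human serum at 37 °C, under 3% O2/5% CO2. Growth was read with monoclonal antibodies against histidine- and alanine-rich protein II (HRPII). IC50 was estimated by curve fitting against drug-free controls.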

[2] = target: Dihydroorotate dehydrogenase (quinone), mitochondrial (Homo sapiens) (UniProt Q02127); test: Inhibition of recombinant human DHODH assessed as residual activity at 50 uM using L-dihydroorotate as substrate by DCIP-based colorimetric assay relative to control
Sequence of Dihydroorotate dehydrogenase (quinone), mitochondrial (Homo sapiens) (Q02127 whole entry): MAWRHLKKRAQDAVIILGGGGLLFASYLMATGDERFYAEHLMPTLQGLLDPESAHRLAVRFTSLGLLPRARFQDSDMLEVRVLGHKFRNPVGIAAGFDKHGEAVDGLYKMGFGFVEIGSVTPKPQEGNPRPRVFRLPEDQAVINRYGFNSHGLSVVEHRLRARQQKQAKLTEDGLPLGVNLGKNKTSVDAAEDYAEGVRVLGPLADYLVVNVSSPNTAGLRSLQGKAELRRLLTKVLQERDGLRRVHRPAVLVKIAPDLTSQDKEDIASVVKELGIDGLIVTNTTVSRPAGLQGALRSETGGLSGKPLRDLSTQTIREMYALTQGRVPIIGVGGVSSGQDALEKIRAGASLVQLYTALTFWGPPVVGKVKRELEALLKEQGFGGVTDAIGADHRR
Method in brief: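 Recombinant human DHODH at 20 nM final, in 50 mM Tris pH 8.15 with 150 mM KCl and 0.1% Triton X-100. Substrate was 1 mM L-dihydroorotate, with CoQ0 as acceptor and DCIP as dye. DCIP reduction was followed at 610 nm for 60 s at 25 °C, against a no-enzyme reference. Four replicates per concentration; activity is % of the uninhibited control.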

Plasmodium falciparum [3] = test: Antiplasmodial activity against chloroquine-resistant Plasmodium falciparum W2 infected in human A+ erythrocytes assessed as inhibition of [3H]-hypoxanthine incorporation after 42 hrs by beta counting method; type: functional, cell-based
Method in brief: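 W2 parasites cultured at 37 °C in A+ human erythrocytes in RPMI 1640 with 10% A+ human serum, under low O2 (3% O2, 5% CO2). Compound dilutions were tested at 1% parasitemia and 1% haematocrit. [3H]-hypoxanthine uptake was read by beta counting after 42 h. IC50 was derived by curve fitting relative to drug-free controls.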

[4] = Cytotoxicity against African green monkey BGM cells assessed as lethality after 24 hrs by neutral red dye based assay; type: cell-based; conditions: chlorocebus aethiops, read-out: MLD50
Method in brief: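 BGM monkey kidney cells grown in RPMI 1640 with 10% heat-inactivated foetal serum and gentamicin. Cells were seeded at 1 × 10⁵ cells/mL and left 18 h to adhere. Compounds were added across a 1000–1 dilution range for 24 h at 37 °C in 5% CO2. Cells took up neutral red for 2 h, were fixed with formaldehyde/CaCl2 and extracted with alcohol-acetic acid, then read at A540. Viability is % of untreated cells; MLD50 was calculated from this.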

[5] = Selectivity index, ratio of MLD50 for african green monkey BGM cells to IC50 for chloroquine-resistant Plasmodium falciparum W2 infected in human A+ erythrocytes by HRP2 ELISA assay; type: toxicity, cell-based; conditions: read-out: Selectivity Index
[6] = Selectivity index, ratio of MLD50 for african green monkey BGM cells to IC50 for chloroquine-resistant Plasmodium falciparum W2 infected in human A+ erythrocytes by [3H]-hypoxanthine incorporation assay; type: toxicity, cell-based; conditions: read-out: Selectivity Index
Plasmodium falciparum [7] = test: Inhibition of N-terminally truncated Plasmodium falciparum SUMO-tagged DHODH (159 to 569 residues) expressed in Escherichia coli BL21(DE3) assessed as residual activity at 50 uM using L-dihydroorotate as substrate by DCIP-based colorimetric assay relative to control
Method in brief: (§2)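 Recombinant PfDHODH expressed in E. coli BL21(DE3) from a SUMO-His construct, IPTG-induced. Purified by Ni-NTA, then ULP1 tag cleavage, then size exclusion. Activity measured as continuous DCIP reduction at 600 nm over 60 s at 25 °C. Reaction: 50 mM Tris pH 8.15, 150 mM KCl, 0.1% Triton X-100, 1 mM L-dihydroorotate, 100 µM CoQ₀, 60 µM DCIP, 50 nM enzyme. Four replicates per concentration; activity relative to no-inhibitor control. IC50 from nonlinear fit.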

[8] = Inhibition of N-terminally truncated Plasmodium falciparum SUMO-tagged DHODH (159 to 569 residues) expressed in Escherichia coli BL21(DE3) using L-dihydroorotate as substrate by DCIP-based colorimetric assay; method in brief: as §2
Plasmodium falciparum [9] = test: Antiplasmodial activity against chloroquine-resistant Plasmodium falciparum W2 infected in human A+ erythrocytes after 48 hrs by SYBR Green based fluorescence assay; type: functional, cell-based; conditions: W2, 48 h
Method in brief: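 W2 parasites kept at 37 °C in A+ human red cells in RPMI 1640 with 10% A+ human serum, under 3% O2/5% CO2/91% N2. Serial dilutions were run at 0.5% parasitemia and 2% haematocrit for 48 h at 37 °C. Cells were lysed in Tris/EDTA/saponin/Triton buffer with SYBR Safe for 30 min in the dark, then read at ex 485/em 535 nm. IC50 was curve-fitted against drug-free controls.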

[10] = Solubility of the compound at >100 uM; type: physicochemical
[11] = Selectivity index, ratio of MLD50 for african green monkey BGM cells to IC50 for chloroquine-resistant Plasmodium falciparum W2 infected in human A+ erythrocytes by SYBR Green based fluorescence assay; type: toxicity, cell-based
Plasmodium falciparum [12] = test: Antiplasmodial activity against chloroquine-resistant/mefloquine-sensitive Plasmodium falciparum W2 infected in human A+ erythrocytes assessed as inhibition of parasite growth by HRP2 detection based assay; type: functional, cell-based; method in brief: as §1

SMILES | IC50 (Plasmodium falciparum [1]) [µM] | Activity [2] [%] | IC50 (Plasmodium falciparum [3]) [µM] | CC50 at 24 h [4] [µM] | selectivity ratio [5] | selectivity ratio [6] | Activity (Plasmodium falciparum [7]) [%] | IC50 [8] [µM] | IC50 (Plasmodium falciparum [9]) [µM] | solubility [10] | selectivity ratio [11] | IC50 (Plasmodium falciparum [12]) [µM]
Cc1cc(Nc2ccccc2)n2nc(C)cc2n1 | 92.4 | 104 | 67.2 | 315 | 3.4 | 4.7 | 66 | – | – | – | – | –
Cc1cc(Nc2ccc(C(F)(F)F)cc2)n2nc(C(F)(F)F)cc2n1 | 30.6 | 95 | 47.2 | 108 | 3.5 | 2.3 | 33 | > 100 | – | – | – | –
Cc1cc(Nc2ccc(Cl)cc2)n2nc(C(F)(F)F)cc2n1 | 67.5 | 121 | 50.3 | 67.5 | 1 | 1.3 | 52 | 23 | – | – | – | –
Cc1cc2nc(C(F)(F)F)cc(Nc3ccccc3)n2n1 | – | 122 | 17.1 | 261 | – | 15.2 | 77 | – | 17.1 | Insoluble | 15.2 | –
Cc1cc(Nc2ccc(C(F)(F)F)cc2)n2nc(C)cc2n1 | 8.5 | 88 | 15.7 | 85 | 10 | 5.4 | 34.3 | 24 | – | – | – | –
Cc1cc(Nc2ccc(Cl)cc2)n2nc(C)cc2n1 | 23.5 | 95 | 25.7 | 566 | 24.1 | 22 | 74 | – | – | – | – | –
Cc1cc(Nc2ccccc2)n2nc(C(F)(F)F)cc2n1 | > 171 | 113 | > 171 | 856 | – | – | 88 | – | – | – | – | –
Cc1cc(Nc2ccccc2C(F)(F)F)n2nc(C)cc2n1 | 49 | 96 | 42.5 | 105 | 2.1 | 2.5 | 94 | – | – | – | – | –
COc1cc(Nc2cc(C(F)(F)F)nc3cc(C)nn23)cc(OC)c1 | – | 104 | 8.6 | > 2840 | – | > 330 | 77 | – | 8.6 | Insoluble | > 330 | –
COc1ccc(Nc2cc(C)nc3nc(C(F)(F)F)nn23)cc1 | – | – | – | – | – | – | – | – | – | – | – | 0.4
